The list is not random: actives were taken first. Their share in the collection is about 5.6%.
UPR CHOP act: apoptotic UPR (CHOP) activation; activation, % at 10 µM; CHO-CHOP luciferase reporter, luminescence; percent of tunicamycin response over DMSO baseline; hit rate 0.34% among 330,000; AID 449763;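 active = at 10 µM dose, activation of 40% or more, normalized to positive control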;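 note: 100% = tunicamycin at 10 µg/mL and 0% = DMSO alone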
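assay system = CHO CHOP reporter cells | amount = 500 CHO-CHOP cells per well | buffer or medium = F12 with 10% FBS | incubation = 16-18 h cell attachment, then 6 h compound exposure, 37 °C | detection = luminescence read with Steady-Glo | read-out = percent activation relative to tunicamycin control | controls = tunicamycin high control, DMSO low control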
XBP1 UPR activ: activators of adaptive arm of unfolded protein response (XBP1) | hit rate 0.33% among 330,000 | activation, % at 20 µM | CHO-XBP1 luciferase reporter, IRE1-XBP1 UPR activation, luminescence; percent of tunicamycin response, DMSO as zero;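 active = versus positive control, 20 µM dose yields 30% or more activation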;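 note: 100% = tunicamycin at 10 µg/mL and 0% = DMSO only wells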
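Material: CHO-XBP1 cells stably carrying IRE1-XBP1-driven luciferase reporter | Medium: F12 with 10% serum | Compound dosing: 20 µM single concentration, DMSO 1% | Incubation: Overnight seeding at 37 °C, 6 h compound treatment at 37 °C | Detection: Steady-Glo luminescence read | Read-out basis: % activation of reporter signal versus tunicamycin and DMSO controls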
aDG glyco up: alpha-DG glycosylation activation; Pro5-aDG cells, alpha-DG glycosylation AlphaScreen (IIH6); 0% Pro5, 100% B10-LARGE cell signal; activation, % at 10 µM; hit rate 0.22% among 360,000; AID 624168;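 active = activation of at least 8% versus controls, or a plate z-score of at least 8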;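 note: Pro5 are CHO cells carrying HIG-tagged alpha-DG that lacks glycosylation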
CHOP inh: blocks CHOP induction under ER stress | CHO-K1 CHOP-promoter luciferase, tunicamycin-induced, 15-18 h | inhibition, % at 10 µM | hit rate 3.8% among 220,000 | AID 2732;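 active = compounds that reduced the stress-induced luciferase reporter signal by more than about 70% of percent inhibition, limit read from the data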;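 note: 0% = tunicamycin plus vehicle and 100% = wells without tunicamycin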
GRIN3A LBD mod: NR3A (human) ligand-binding domain modulation. NR3A LBD differential scanning fluorimetry, Tm shift; 0% = protein alone, 100% = glycine-bound protein. Tm shift relative to glycine control, % at 25 µM. hit rate 2.5% among 340,000;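 active = melting temperature shift of at least 10% of the positive control shift, at one fixed dose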
MPTP inh: permeability transition pore inhibition; inhibition, % at 10 µM; isolated mouse mitochondria, Ca2+ swelling absorbance, 30 min; hit rate 1.4% among 360,000;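 active = inhibition of 50% or more, scaled per plate between neutral and stimulator controls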;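 note: 0% = DMSO wells given calcium and 100% = 1 mM EGTA wells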
Rh123 counter: mitochondrial membrane potential, counter-screen; shares compounds with MPTP inh; isolated mitochondria, Rhodamine 123 fluorescence; inhibition, % at 10 µM; hit rate 78% among 5,000; in the data active = inhibition above about 22%;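 note: 0% = DMSO vehicle and 100% = positive control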
* = called active by the depositor; . = no result shown.

SMILES	UPR CHOP act	XBP1 UPR activ	aDG glyco up	CHOP inh	GRIN3A LBD mod	MPTP inh	Rh123 counter
O=C(CSc1nc2ccccc2o1)Nc1nc2c(s1)CCCC2	.	.	0	.	-2	84*	64*
Nc1ncnc2c1ncn2[C@@H]1O[C@H](C(=O)Nc2ccc(Oc3ccccc3)nc2)[C@@H](O)[C@H]1O	.	.	0	.	.	-1	.
CCCn1c(/C=N/Nc2nc3ccccc3[nH]2)nc2ccccc21	.	.	1	45	-9	90*	81*
CCN(CC)CCOC(=O)c1ccc(NC(=O)/C=C/c2cccs2)cc1	2	-3	0	50	5	0	.
CCOC(=O)c1c(NC(=O)C2COc3ccccc3O2)sc2c1CCN(Cc1ccccc1)C2 (stereo unspecified)	4	-2	0	14	0	2	.
CC(C)(C)c1ccc(OCCNCc2ccccc2)cc1	4	1	0	.	1	8	.
Cc1c(C(=O)N/N=C/c2ccc(N(C)C)cc2)[nH]c2ccc(Cl)cc12	-1	25	0	-23	27*	80*	74*
CS(=O)(=O)c1ccc2nc(NC(=O)Nc3ccc(Cl)cc3)sc2c1	6	2	0	33	28*	95*	78*
COc1cc(/C=C/C(=O)OCC(=O)NNC(=O)c2cc(Cl)ccc2OC)ccc1O	-1	0	0	.	-4	0	.
Cc1cc(C)c(C(=O)Nc2ccc(Br)c(C(F)(F)F)c2)c(C)c1	1	1	0	59	-6	58*	83*
COc1ccc(-n2nc3c(N4CCC(C(=O)NCc5ccccc5C)CC4)nnc(C)c3c2C)cc1	5	-2	0	.	-1	-2	.
O=C(Nc1cnccn1)c1ccc(F)cc1Cl	-1	-4	0	.	3	1	.
COC(=O)c1ccc(S(=O)(=O)c2ccc(Cl)cc2)c(N)c1	3	-3	2	.	0	1	.
O=C(Nc1cc(SCCO)cc([N+](=O)[O-])c1)c1ccc(Br)o1	1	-1	0	-8	-1	13	.
CC(C)Cc1cc(C(=O)N2N=C(C(F)F)CC2(O)C(F)F)c2ccccc2n1 (stereo unspecified)	-1	-2	0	32	-4	35	.
O=C(CCN1C(=O)/C(=C/c2cccc(Br)c2)SC1=S)NNC(=O)c1cccnc1	3	2	0	27	1	4	.
Cc1ccccc1OCC(=O)Nc1nnc(C2CCCC2)s1	-1	-3	0	.	2	-1	.
Cc1ccc(NC(=O)COc2ccc(N(C)C(=O)C(C)(C)C)cc2)cc1S(=O)(=O)N1CCCCC1	9	-3	4.6*	.	-2	93*	100*
O=C(Nc1cccc(C(=O)N2CCCCC2)c1)C1CCCCC1	.	.	0	.	0	1	.
Cc1ccc(C(=O)O[C@H](C(=O)O)[C@H](OC(=O)c2ccc(C)cc2)C(=O)O)cc1 (tested in a mixture with another compound)	.	.	.	5	.	.	.
CCCCNS(=O)(=O)c1ccc(NC(=O)C(Sc2ccccc2)c2ccccc2)cc1 (stereo unspecified)	.	.	1	36	21*	76*	68*
CC1CCCN(c2nc3ccccc3nc2C(C#N)S(=O)(=O)c2ccccc2)C1 (stereo unspecified)	1	0	0	5	-10	82*	83*
CCn1ccnc1CN(C)Cc1c(C(=O)N2C[C@@H](C)O[C@@H](C)C2)nc2ccc(Cl)cn12	-2	-6	0	.	1	2	.
CC(=O)Nc1ccc(NC(=O)C(Sc2ccccc2)c2ccccc2)cc1 (stereo unspecified)	1	-1	0	18	-5	2	.
CCC(=O)N1CCN(c2ccc(NC(=O)c3ccc([N+](=O)[O-])o3)cc2)CC1	.	.	-1	22	-1	1	.
O[C@@H]1CN(Cc2ccc(-n3cccn3)cc2)CC[C@H]1N1CCN(c2ccccc2F)CC1	0	-2	2	.	-1	69*	59*
